High-throughput results deposited in PubChem BioAssay by Sanford-Burnham Center for Chemical Genomics.
SENP1 inh = SENP1 (human) catalytic domain inhibition; inhibition, % at 10 µM; hit rate 0.21% among 360,000; recombinant SENP1 catalytic domain, CyPet-SUMO1-YPet FRET cleavage; AID 624204;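 active = inhibition at least 30% at 10 µM, raw YFP signal under a set limit, fluorescence ratio 0.5 to 1.5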;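 note: 0% = enzyme with DMSO and 100% = no enzyme wells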
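Test system: hSENP1 catalytic domain, recombinant; Amount: 20 pM final SENP1 enzyme; Medium: Tris pH 8 buffer plus EDTA, NaCl, BME, BSA, NP40, catalase; Schedule: 50 min enzyme reaction, room temperature, light-protected; Technique: FRET fluorescence in CFP and YFP emission channels; Controls: no-enzyme wells low, DMSO-plus-enzyme wells high control.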
SENP6 inh = inhibitors of human SENP6 protease; hit rate 1.8% among 330,000; Recombinant SENP6 catalytic domain, aminoluciferin luminescence; Q9GZR1; AID 2599; inhibition, % at 10 µM;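 active = inhibition above about 50% at the single tested dose, limit read from the data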;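 note: plate controls were DMSO wells with enzyme for no effect and DMSO wells lacking enzyme for full effect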
Target sequence (Q9GZR1 628-1112 limits assumed): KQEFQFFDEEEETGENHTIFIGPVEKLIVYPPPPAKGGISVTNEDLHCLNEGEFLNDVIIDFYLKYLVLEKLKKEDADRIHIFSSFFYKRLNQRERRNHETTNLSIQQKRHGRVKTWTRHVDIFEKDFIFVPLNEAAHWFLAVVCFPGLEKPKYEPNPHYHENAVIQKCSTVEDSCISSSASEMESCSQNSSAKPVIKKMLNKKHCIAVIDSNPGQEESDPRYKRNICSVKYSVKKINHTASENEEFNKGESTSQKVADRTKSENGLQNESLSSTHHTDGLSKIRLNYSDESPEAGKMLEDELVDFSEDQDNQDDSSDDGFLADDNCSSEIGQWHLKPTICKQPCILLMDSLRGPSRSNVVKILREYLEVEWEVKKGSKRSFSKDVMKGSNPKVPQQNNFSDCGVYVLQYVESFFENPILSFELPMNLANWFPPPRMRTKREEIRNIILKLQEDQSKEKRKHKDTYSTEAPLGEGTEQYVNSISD
SENP8 block-1 = blocks human SENP8 cleavage of Nedd8 substrate. recombinant SENP8, Nedd8 substrate fluorescence. Q96LD8. AID 602440. hit rate 0.64% among 360,000. inhibition, % at 20 µM; in the data active = inhibition mostly above about 40%, no sharp cut-off; inactive = mostly below about 27%
SENP8 block-2 = blocks the human protease SENP8 | inhibition, % at 10 µM | Q96LD8 | purified SENP8, Z-RLRGG-aminoluciferin cleavage, luminescence | hit rate 1.2% among 330,000; in the data active = inhibition above about 50%
SENP7 inh = SENP7 protease inhibition. Q9BQF6. recombinant SENP7, Z-RLRGG-aminoluciferin luminescence, 40 min. inhibition, % at 5 µM. hit rate 1.5% among 330,000. AID 434973;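 active = inhibition above about 50% at the single test dose, limit read from the data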;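 note: plate controls were DMSO with enzyme for no effect and no enzyme buffer wells for full effect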
SENP8 confirm = confirmation of human SENP8 protease inhibitors; shares compounds with SENP7 inh; Recombinant SENP8, Z-RLRGG-aminoluciferin luminescence, 60 min; inhibition, % at 12.5 µM; hit rate 40% among 6,200; AID 488912;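 active = mean inhibition across replicates above about 50%, limit read from the data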
SENP6 confirm = human SENP6 inhibition, confirmed; shares compounds with SENP7 inh; recombinant SENP6, Z-RLRGG-aminoluciferin luminescence; inhibition, % at 12.5 µM; hit rate 58% among 6,200
SENP7 conf = human SENP7 inhibition, confirmed | shares compounds with SENP7 inh | recombinant SENP7, Z-RLRGG-aminoluciferin luminescence, 40 min | inhibition, % at 12.5 µM | hit rate 69% among 6,200 | AID 488917
Casp3 select = caspase-3 inhibition (SENP selectivity assay) | purified caspase-3, Z-DEVD-aminoluciferin luminescence, 60 min | AID 488918 | shares compounds with SENP7 inh | hit rate 60% among 6,200 | inhibition, % at 12.5 µM;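 active = mean inhibition above about 50%, limit read from the data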;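 note: plate controls were enzyme with DMSO for no effect and wells without caspase-3 for full effect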
Luc interf = interferes with luciferase luminescence in SENP counter-screen. hit rate 39% among 6,200. Pre-incubated SENP8/Z-RLRGG-aminoluciferin, luciferase luminescence interference. shares compounds with SENP7 inh. AID 488919. inhibition, % at 12.5 µM;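 active = mean inhibition above about 50% when retested at one dose, limit read from the data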;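 note: plate controls were DMSO wells with completed reaction for no effect and substrate without enzyme for full effect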
* marks the source's active call; other numbers are inactive results; · = not tested or not shown. Hits are enriched below; roughly 2.5% of the tested compounds scored in any of these assays.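 Rule for the calls, unless noted: active = mean inhibition above about 50% in the one-dose retest (limit read from the data); inactive = the rest.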

SMILES	SENP1 inh	SENP6 inh	SENP8 block-1	SENP8 block-2	SENP7 inh	SENP8 confirm	SENP6 confirm	SENP7 conf	Casp3 select	Luc interf
O=C(CC1C[C@H](C(=O)N2CCCCC2)[C@@]2(CCc3ccccc3)c3[nH]c4ccccc4c3CCN2C1=O)NCCc1ccccn1 (stereo partly drawn)	-11.9	·	-7.0	·	·	·	·	·	·	·
COC(=O)c1ccc(N=Nc2ccccc2)cc1	1.4	14.8	12.4	47.3	58.7*	9.8	57.0*	85.7*	49.2	34.7
COc1cc(OC)cc(-c2c(-c3cccs3)c3cc(-c4ccc5[nH]ccc5c4)ccc3n2C)c1	-2.0	-1.9	-469.9	5.3	3.8	·	·	·	·	·
COc1cc(Nc2cc(C)nc3ncnn23)cc(OC)c1OC	0.6	-15.6	21.7	-9.2	11.0	·	·	·	·	·
Cc1nnc(SCC(=O)N2CCN(c3ccccc3)CC2)n(N)c1=O	3.4	7.3	0.6	2.7	0.1	·	·	·	·	·
O=C1/C(=C\c2ccc(O)cc2)SC(=S)N1/N=C/c1ccc(O)cc1	76.7*	97.6*	24.5	90.2*	83.1*	15.5	9.9	44.3	47.8	57.2*
CCN(CC)C(=O)CSc1ncnc2sccc12	-5.2	-1.6	1.1	-6.5	-7.3	·	·	·	·	·
CCN(CC(=O)c1c(N)n(C)c(=O)n(C)c1=O)c1cccc2ccccc12	-18.5	84.2*	-279.2	53.7*	29.0	12.4	11.6	7.4	-3.5	-3.4
CN(C)c1ccc(/C=C/c2nc3ccccc3c(=O)[nH]2)cc1	-21.1	-11.8	-233.7	93.0*	95.2*	46.9	89.7*	102.8*	95.8*	38.5
Oc1ccc(Cl)cc1CNc1cccc2cccnc12	-9.0	83.7*	34.9	88.3*	64.8*	-7.1	18.1	5.1	4.3	5.9
O=C(/C=C/c1ccccc1[N+](=O)[O-])NCCN1C(=O)S/C(=C\c2ccc(F)cc2)C1=O	-0.7	17.9	18.6	-11.0	80.8*	-9.5	-3.2	-6.0	5.1	3.2
Cc1ccc(C(=O)NNC(=O)CSc2nnc(C(C)C)n2C)cc1	-1.5	-7.6	-1.3	-7.7	-12.9	·	·	·	·	·
Nc1cc2c3c(cccc3c1)C(=O)N(CCN1CCCC1)C2=O	37.9	·	24.4	·	·	·	·	·	·	·
CCCCC(=O)Nc1c2c(nn1-c1ccc(C)cc1)CS(=O)(=O)C2	-0.5	5.3	6.0	-1.4	5.4	·	·	·	·	·
Cc1cccc2c1Sc1ccc(Cl)cc1CC2N1CCNCC1 (stereo not drawn)	·	-39.5	·	-36.5	12.3	·	·	·	·	·
OC(CNC1CCCCC1)CON=C1CCSc2c(Cl)cccc21 (stereo not drawn)	-0.1	·	6.5	·	·	·	·	·	·	·
CNc1nc(N2CCc3ccccc32)ncc1F	1.1	86.3*	-7.7	79.5*	4.5	85.0*	86.3*	98.3*	83.1*	86.7*
CCC(=O)Nc1cccc(-c2ccc(N3CCCCC3)nn2)c1	0.6	58.4*	-7.1	40.1	52.2*	52.1*	49.9	79.1*	77.0*	61.4*
O=C(COC(=O)Cn1cnc2ccccc21)Nc1cc2c(cc1Cl)C(=O)c1ccccc1C2=O	4.5	70.6*	15.5	60.6*	90.2*	57.6*	66.7*	85.5*	73.4*	13.9
Cc1cc(C)c(NC(=O)CSCc2c(C)noc2C)c(C)c1	1.2	6.9	8.5	6.4	3.4	·	·	·	·	·
COCc1cccc(-c2csc(C(O)c3ccccc3)n2)c1 (stereo not drawn)	1.2	·	8.2	·	·	·	·	·	·	·
COc1ccc(NC(=O)c2ccc(Cn3cc(Cl)cn3)cc2)cc1	0.3	-8.5	6.0	-4.5	-1.8	·	·	·	·	·
O=C(N/N=C/c1ccc([N+](=O)[O-])o1)C(=O)Nc1ccc(C(=O)O)cc1	-2.3	23.1	32.7	4.2	1.2	·	·	·	·	·
COc1ccc(OC)c2c1C(=O)c1ccccc1C2=O	·	14.4	·	7.1	11.5	·	·	·	·	·
CC(C)(C)NC(=O)CN(C(=O)CCC(=O)Nc1nccs1)c1cccc(C(F)(F)F)c1	0.6	-15.0	11.0	-13.5	-4.6	·	·	·	·	·
Cc1ccc(-n2nnc(-c3cccnc3Cl)n2)cc1	-1.6	74.3*	11.5	51.5*	76.3*	35.8	51.7*	42.2	37.6	16.9
